Source: ChEMBL document CHEMBL4699574, “Discovery of Ketone-Based Covalent Inhibitors of Coronavirus 3CL Proteases for the Potential Therapeutic Treatment of COVID-19” (J Med Chem, 2020)
pEC50, pIC50: −log10 of the molar value. ≈ marks a conversion by molar mass, not a printed value. Calls of active or inactive are those of the source. No cut-off for these calls is given here.

Tests used:
[1] = Volume of distribution at steady state in dog at 2 mg/kg, iv; assay type: ADME, organism-based, Canis lupus familiaris; details: in vivo, read-out: Vdss
Human coronavirus 229E [2] = experiment: Antiviral activity against Human coronavirus 229E infected in human MRC5 cells assessed as reduction in virus-induced cytopathogenicity incubated for 4 days in presence of p-glycoprotein inhibitor CP100356 by XTT dye based assay; assay type: functional, organism-based; details: time 4.0 day
Procedure, shortened: (§1)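 P-glycoprotein transport inhibitor CP-100356 co-dosed at a fixed 0.5 µM throughout a full dose-response of the test inhibitor in the antiviral cytopathic assay.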

chymotrypsin = experiment: Inhibition of human chymotrypsin at 10 uM relative to control
[3] = Aqueous solubility of compound in 2.5% w/v SBECD, pH 7.4 5 mM citrate buffer, made isotonic with 4.25% dextrose formulation; assay type: physicochemical; details: 2.5% w/v SBECD in citrate buffer
[4] = AUC in rat at 2 mg/kg, iv; assay type: ADME, organism-based; set-up: dose 2 mg/kg; details: in vivo
[5] = Cytotoxicity against human MRC5 cells assessed as reduction in cell viability incubated for 4 days by XTT dye based assay; details: time 4 day
[6] = Metabolic stability in human liver microsomes assessed as half life; assay type: ADME, Microsome
pepsin = experiment: Inhibition of human pepsin at 10 uM relative to control
Cathepsin D [7] = biological target: T1, Cathepsin D (Homo sapiens, UniProt P07339); experiment: Inhibition of human cathepsin D at 10 uM relative to control
[8] = Aqueous solubility of compound in 2.5% w/v HPCD formulation; assay type: physicochemical; details: 2.5% w/v HPCD in water
[9] = Cytotoxicity against human HuH-7 cells assessed as reduction in cell viability; assay type: cell-based
[10] = Inhibition of human chymotrypsin
[11] = test system: Human immunodeficiency virus 1; experiment: Antiviral activity against HIV-1-RF infected in human H9 cells assessed as reduction in virus-induced cytopathogenicity incubated for 7 days by XTT dye based analysis; assay type: functional, organism-based; details: Human immunodeficiency virus 1, RF, H9, 168 h
[12] = Volume of distribution at steady state in rat at 2 mg/kg, iv; assay type: ADME, organism-based; details: in vivo
Cathepsin D [13] = biological target: T1, Cathepsin D; experiment: Inhibition of human cathepsin D
[14] = Cytotoxicity against human MRC5 cells assessed as reduction in cell viability after 1 to 5 days by XTT dye based assay; details: time 1-5 day
[15] = Cytotoxicity against African green monkey Vero 76 cells measured after 66 hrs by neutral red method or cell titer glo-based luminescence assay; details: chlorocebus sabaeus
SARS-CoV = experiment: Antiviral activity against SARS COV-1 infected in monkey Vero 76 cells assessed as reduction in virus-induced cytopathic effect measured after 66 hrs in presence of p-glycoprotein inhibitor CP100356 by neutral red method or cell titer glo-based luminescence assay; assay type: functional, organism-based; details: Severe acute respiratory syndrome-related coronavirus, Vero 76, 66 h; procedure, shortened: as §1
[16] = Cytotoxicity against human H1-HeLa cells assessed as reduction in cell viability measured after 2 to 5 days by XTT assay; assay type: cell-based; details: time 2-5 day
Cathepsin B [17] = biological target: T2, Cathepsin B (Homo sapiens, UniProt P07858); experiment: Inhibition of human cathepsin B at 10 uM relative to control
[18] = Permeability of compound in human Caco-2 cells; assay type: ADME, cell-based
[19] = Inhibition of HRV protease; set-up: species or system Human rhinovirus sp.
[20] = Aqueous solubility of compound in 2.5% w/v SBECD, pH 7.4 5 mM phosphate buffer, made isotonic with 4.25% dextrose formulation; assay type: physicochemical; details: 2.5% w/v SBECD in phosphate buffer, dose 4.6 mg/ml
[21] = biological target: Human immunodeficiency virus type 1 protease (Human immunodeficiency virus 1, UniProt Q72874); experiment: Inhibition of HIV1 protease
Hepatitis C virus = experiment: Antiviral activity against Hepatitis C virus replicon infected in human Huh-7 cells assessed as reduction in viral RNA synthesis measured after 24 to 72 hrs by Trizol reagent based RT-PCR analysis; assay type: functional, organism-based, Hepacivirus hominis
[22] = AUC in dog at 2 mg/kg, iv; assay type: ADME, organism-based, Canis lupus familiaris; set-up: dose 2 mg/kg; details: in vivo
[23] = Inhibition of HCV protease; set-up: species or system Hepacivirus hominis
[24] = Inhibition of SARS-CoV-2 3CL protease using DABCYLKTSAVLQ-SGFRKME-EDANS as peptide substrate in presence of PF-00835231 inhibitor incubated for 60 mins by FRET assay; set-up: species or system Severe acute respiratory syndrome coronavirus 2
Prothrombin = Prothrombin (Homo sapiens, UniProt P00734); experiment: Inhibition of human thrombin
[25] = Inhibition of human pepsin
[26] = biological target: leukocyte (neutrophil) elastase (Homo sapiens, UniProt P08246); experiment: Inhibition of human leukocyte elastase at 10 uM relative to control
Caspase-2 [27] = biological target: T3, Caspase-2 (Homo sapiens, UniProt P42575); experiment: Inhibition of human Caspase 2 at 10 uM relative to control
[28] = Cytotoxicity against human H9 cells assessed as reduction in cell viability incubated for 7 days by XTT dye based analysis; details: time 7 day
Hepacivirus hominis = experiment: Inhibition of HCV protease at 10 uM relative to control
[29] = Half-life in rat at 2 mg/kg, iv; assay type: ADME, organism-based; details: in vivo
Neutrophil elastase = Neutrophil elastase (Homo sapiens, UniProt P08246); experiment: Inhibition of human leukocyte elastase
[30] = Volume of distribution at steady state in monkey at 4 mg/kg, iv; assay type: ADME, organism-based, Macaca mulatta; details: rhesus monkey, in vivo
[31] = Reversible inhibition of SARS coronavirus Urbani 3CL protease(9985 to 10902) using TAMRA-SITSAVLQSGFRKMK(DABCYL)-OH as substrate measured for 10 mins by FRET assay
Procedure, shortened: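 SARS CoV-1 3CLpro FRET assay; each value calculated from at least eight data points, with at least two independent determinations.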

[32] = Half-life in monkey at 4 mg/kg, iv; assay type: ADME, organism-based, Macaca mulatta; details: rhesus monkey, in vivo
Cathepsin B [33] = biological target: T2, Cathepsin B; experiment: Inhibition of human cathepsin B
Caspase-2 [34] = biological target: T3, Caspase-2; experiment: Inhibition of human Caspase 2
[35] = Clearance in dog at 2 mg/kg, iv; details: in vivo
rhinovirus B14 = experiment: Antiviral activity against Human rhinovirus 14 infected in human H1-HeLa cells assessed as reduction in virus-induced cytopathogenicity incubated for 2 to 5 days by XTT dye based analysis; assay type: functional, organism-based; details: Rhinovirus B
[36] = Inhibition of Human coronavirus 229E protease
Human coronavirus 229E [37] = experiment: microbe, parasite or virus in culture; details: MRC5, 96 h
thrombin = thrombin (Homo sapiens, UniProt P00734); experiment: Inhibition of human thrombin at 10 uM relative to control
Human betaherpesvirus 5 = experiment: Antiviral activity against Human cytomegalovirus AD169 infected in human MRC5 cells assessed as reduction in viral replication measured after 5 days by ELISA; assay type: functional, cell-based; details: Human betaherpesvirus 5, AD169, MRC5, 120 h
[38] = biological target: Human immunodeficiency virus type 1 protease (Human immunodeficiency virus 1) (UniProt Q72874); experiment: Inhibition of HIV1 protease at 10 uM relative to control
rhinovirus A16 = experiment: Antiviral activity against Human rhinovirus 16 infected in human H1-HeLa cells assessed as reduction in virus-induced cytopathogenicity incubated for 2 to 5 days by XTT dye based analysis; assay type: functional, organism-based; details: Rhinovirus A
[39] = Half life in dog at 2 mg/kg, iv; assay type: ADME, organism-based, Canis lupus familiaris; details: in vivo
[40] = AUC in monkey at 4 mg/kg, iv; assay type: ADME, organism-based, Macaca mulatta; set-up: dose 4 mg/kg; details: rhesus monkey, in vivo

T3 sequence (P42575 170-325 limits assumed): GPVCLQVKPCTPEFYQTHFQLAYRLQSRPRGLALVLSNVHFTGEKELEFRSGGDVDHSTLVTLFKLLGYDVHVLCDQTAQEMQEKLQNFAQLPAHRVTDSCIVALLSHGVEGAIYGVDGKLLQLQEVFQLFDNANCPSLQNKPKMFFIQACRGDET
T3 sequence (P42575 334-452 limits assumed): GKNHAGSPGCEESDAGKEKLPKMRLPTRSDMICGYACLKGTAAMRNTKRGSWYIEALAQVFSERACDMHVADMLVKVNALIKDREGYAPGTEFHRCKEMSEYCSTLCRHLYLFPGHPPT
T1 sequence (P07339 65-162 limits assumed): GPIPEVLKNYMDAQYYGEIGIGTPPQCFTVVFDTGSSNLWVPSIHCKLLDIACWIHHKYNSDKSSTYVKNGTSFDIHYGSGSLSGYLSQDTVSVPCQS
T1 sequence (P07339 169-412 limits assumed): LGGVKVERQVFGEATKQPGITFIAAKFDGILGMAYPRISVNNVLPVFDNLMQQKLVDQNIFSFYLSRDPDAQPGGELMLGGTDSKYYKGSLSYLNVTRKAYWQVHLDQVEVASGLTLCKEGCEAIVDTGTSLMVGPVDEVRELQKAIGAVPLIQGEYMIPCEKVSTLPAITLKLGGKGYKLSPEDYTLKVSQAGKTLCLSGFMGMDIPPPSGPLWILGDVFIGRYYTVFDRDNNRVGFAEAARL
Chain of Neutrophil elastase (P08246 whole entry): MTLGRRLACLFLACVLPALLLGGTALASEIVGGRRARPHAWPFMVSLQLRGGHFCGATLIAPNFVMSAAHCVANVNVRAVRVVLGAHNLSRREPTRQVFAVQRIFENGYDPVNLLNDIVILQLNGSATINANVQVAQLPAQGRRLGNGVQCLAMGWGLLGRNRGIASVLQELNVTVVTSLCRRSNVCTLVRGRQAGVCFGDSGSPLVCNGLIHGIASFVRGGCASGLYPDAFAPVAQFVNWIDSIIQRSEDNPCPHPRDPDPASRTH
Chain of leukocyte (neutrophil) elastase (P08246 whole entry): as above

## COc1cccc2[nH]c(C(=O)N[C@@H](CC(C)C)C(=O)N[C@@H](C[C@@H]3CCNC3=O)C(=O)CO)cc12 [PF-00835231]
[1]
  Vd: 0.4 L/kg
Human coronavirus 229E [2]
  Activity: Active
chymotrypsin
  inhibition at 10 µM: 8%
[3]
  solubility: 4600 µg/mL (≈ 9.73 mM)
[4]
  AUC: 1200 ng·h/mL
[5]
  CC50 at 96 h: > 40 µM
[6]
  half-life: 1.78 h
pepsin
  inhibition at 10 µM: -2%
Cathepsin D [7]
  inhibition at 10 µM: 3%
[8]
  solubility: 6600 µg/mL (≈ 14 mM)
[9]
  CC50: > 320 µM
[10]
  pIC50: < 5.00
[11]
  pEC50: < 4.49
[12]
  Vdss: 1.2 L/kg
Cathepsin D [13]
  pIC50: < 5.00
[14]
  CC50: > 100 µM
[15]
  CC50 at 66 h: 452 µM
SARS-CoV
  pEC50: 5.96
[16]
  CC50: > 1260 µM
Cathepsin B [17]
  inhibition at 10 µM: 93%
[18]
  permeability: Impermeable
[19]
  pIC50: 5.77
[20]
  solubility: 4600 µg/mL (≈ 9.73 mM)
[21]
  pIC50: < 5.00
Hepatitis C virus
  pEC50: < 3.49
[22]
  AUC: 3800 ng·h/mL
[23]
  pIC50: < 5.00
[24]
  pIC50: 9.57
Prothrombin
  pIC50: < 5.00
[25]
  pIC50: < 5.00
[26]
  inhibition at 10 µM: -31%
Caspase-2 [27]
  inhibition at 10 µM: -20%
[28]
  CC50 at 168 h: > 32 µM
Hepacivirus hominis
  inhibition: 16%
[29]
  t1/2: 1 min
Neutrophil elastase
  pIC50: < 5.00
[30]
  Vdss: 0.6 L/kg
[31]
  pIC50: 8.40
[32]
  t1/2: 1.6 min
Cathepsin B [33]
  pIC50: 5.89
Caspase-2 [34]
  pIC50: < 5.00
[35]
  clearance: 10.5 mL/min/kg
Rhinovirus B14
  pEC50: < 4.00
[36]
  pIC50: 8.40
Human coronavirus 229E [37]
  pEC50: 8.05
thrombin
  inhibition at 10 µM: -28%
Human betaherpesvirus 5
  pEC50: < 4.00
[38]
  inhibition: 0%
Rhinovirus A16
  pEC50: < 4.00
[39]
  half-life: 1.3 h
[40]
  AUC: 3800 ng·h/mL
